Measurements pooled from the literature.
Target: 5'-AMP-activated protein kinase catalytic subunit alpha-2 (PRKAA2, Homo sapiens, UniProt P54646)

| Structure (SMILES) | assay | setting | endpoint | result |
| --- | --- | --- | --- | --- |
| CN([C@@H]1CCc2c(CC(=O)O)c3cc(S(C)(=O)=O)ccc3n2C1)S(=O)(=O)c1ccc(F)cc1 | cell-free assay, competition with immobilised ligand | 1 µM | remaining binding | 100% |
| Cc1ccc(NC(=O)c2ccc(C)c(C(F)(F)F)c2)cc1C#Cc1nn(C2CCC(O)CC2)c2ncnc(N)c12 (stereo not drawn) | cell-free assay | 10 µM | remaining signal | 90% |
| c1ccc(CNc2nc(N3CCOc4ccccc43)nc3c2CCCC3)cc1 | target engagement in cells, inhibitor, chemoproteomics | 20 mM | inhibition | -6.2% |
| CCCS(=O)(=O)Nc1ccc(F)c(C(=O)c2c[nH]c3ncc(-c4ccc(Cl)cc4)cc23)c1F | enzyme activity, inhibitor | 1 µM | inhibition | < 20% |
| O=C(O)[C@H]1[C@H](Cn2nnc3ccccc3c2=O)CC[C@@H]1C(=O)c1ccc(OCCC2CCOCC2)cc1 | cell-free assay, competition with immobilised ligand | 1 µM | remaining binding | 100% |
| Cc1cc(NC(=O)c2cccc3cc(-c4cccc5[nH]nc(N)c45)ccc23)ccc1F | enzyme activity, inhibitor | 0.1 µM | activity vs control | 97% |
| Nc1ncnc2occ(-c3ccc(NC(=O)Nc4cc(C(F)(F)F)ccc4F)cc3)c12 | cell-free assay | 20 µM | remaining signal | 7.6% |
| COc1cc(-c2cc(-c3ccc(N4CCNCC4)cc3)cnc2C)cc(OC)c1OC | enzyme activity, inhibitor | 0.1 µM | inhibition | 1% |
| CC(=O)N1CCC(c2ccc(C(=O)NC(=N)N)cc2C(F)(F)F)CC1 | cell-free assay, competition with immobilised ligand | 1 µM | remaining binding | 100% |
| CCCOc1ccc(OC)c(F)c1C(=O)c1ccc(C(=O)N[C@@H]2CNC[C@H]2NC(=O)c2ccc3[nH]ncc3c2)cc1 | enzyme activity, inhibitor | 50 nM | remaining activity | 51% |
| CC(=O)N1CCC(c2ccc(C(=O)NC3=NCCN3)cc2C(F)(F)F)CC1 | cell-free assay, competition with immobilised ligand | 1 µM | remaining binding | 100% |
| CN1CC(Oc2cnc(C#N)cc2-c2ccn3nc(NC(=O)C4CC4)cc3c2)C1 | enzyme activity, inhibitor | 1 µM | inhibition | 3% |
